Experimental data as given in ChEMBL document CHEMBL1148170, “Antiplatelet effects and vasorelaxing action of some constituents of Formosan plants” (1993).

Columns and labels:
[1] = test system: Platelet; assay: Inhibition of collagen-induced platelet aggregation in rabbit platelet-rich plasma at 100 ug/mL after 3 mins by turbidimetric method; format: functional, Oryctolagus cuniculus; parameters: scale not given: the % may be the effect or the level left
How it was run: (§1)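 Preincubated with test agent or 0.5% DMSO (final, control) at 37° for 3 min, then ADP (20 μM), arachidonic acid (100 μM), collagen (10 μg/ml) or PAF (2 ng/ml) added. Stirred at 1200 rpm, turbidimetric aggregometry. Percent aggregation as mean ± SEM.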

[2] = test system: Platelet; assay: Inhibition of arachidonic acid-induced platelet aggregation in rabbit platelet-rich plasma at 100 ug/mL after 3 mins by turbidimetric method; format: functional, Oryctolagus cuniculus; parameters: scale not given: the % may be the effect or the level left; how it was run: as §1
[3] = test system: Platelet; assay: Inhibition of platelet activity factor-induced platelet aggregation in rabbit platelet-rich plasma at 100 ug/mL after 3 mins by turbidimetric method; format: functional, Oryctolagus cuniculus; parameters: scale not given: the % may be the effect or the level left; how it was run: as §1
[4] = test system: Aorta; assay: Inhibition of norepinephrine-induced Wistar rat thoracic aorta phasic contraction at 100 ug/mL after 15 mins; format: functional
How it was run: (§2)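 Wistar rat thoracic aorta rings, about 5 mm, in Krebs solution at 37° gassed with 95% O2/5% CO2, under 1 g tension, equilibrated 90 min. Preincubated 15 min with compound or 0.1% DMSO (control), then stimulated with high K+ (80 mM) plus Ca2+ (1.9 mM) or norepinephrine 3 μM (phasic and tonic phases). Expressed as % of control contraction, mean ± SE, n = 3.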

[5] = test system: Aorta; assay: Inhibition of K(+)/Ca(2+)-induced Wistar rat thoracic aorta contraction at 100 ug/mL after 15 mins; format: functional; how it was run: as §2
[6] = test system: Aorta; assay: Inhibition of norepinephrine-induced Wistar rat thoracic aorta tonic contraction at 100 ug/mL after 15 mins; format: functional; how it was run: as §2
[7] = test system: Platelet; assay: Inhibition of collagen-induced platelet aggregation in rabbit platelet-rich plasma at 50 ug/mL after 3 mins by turbidimetric method; format: functional, Oryctolagus cuniculus; parameters: scale not given: the % may be the effect or the level left
How it was run: (§3)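 Washed rabbit platelets from EDTA-anticoagulated platelet-rich plasma, 4.5 × 10^8/ml in Tyrode's solution with 0.35% BSA. Preincubated with compound or 0.5% DMSO (final) at 37° for 3 min, stirred at 1200 rpm. Arachidonic acid (100 µM) or collagen (10 µg/ml) then added. Turbidimetric read-out on a Lumi-aggregometer gives % aggregation as mean ± SEM.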

[8] = test system: Platelet; assay: Inhibition of ADP-induced platelet aggregation in rabbit platelet-rich plasma at 50 ug/mL after 3 mins by turbidimetric method; format: functional, Oryctolagus cuniculus; parameters: scale not given: the % may be the effect or the level left
How it was run: as §1, with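 “Washed rabbit platelets from EDTA-anticoagulated platelet-rich plasma, 4.5 × 10^8/ml in Tyrode's solution with 0.35% BSA. Preincubated” for “Preincubated”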

[9] = test system: Platelet; assay: Inhibition of arachidonic acid-induced platelet aggregation in rabbit platelet-rich plasma at 50 ug/mL after 3 mins by turbidimetric method; format: functional, Oryctolagus cuniculus; parameters: scale not given: the % may be the effect or the level left; how it was run: as §3
[10] = test system: Platelet; assay: Inhibition of platelet activity factor-induced platelet aggregation in rabbit platelet-rich plasma at 50 ug/mL after 3 mins by turbidimetric method; format: functional, Oryctolagus cuniculus; parameters: scale not given: the % may be the effect or the level left
How it was run: as §1, with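 “Washed rabbit platelets from EDTA-anticoagulated platelet-rich plasma, 4.5 × 10^8/ml in Tyrode's solution with 0.35% BSA. Preincubated” for “Preincubated”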

[11] = test system: Platelet; assay: Inhibition of ADP-induced platelet aggregation in rabbit platelet-rich plasma at 100 ug/mL after 3 mins by turbidimetric method; format: functional, Oryctolagus cuniculus; parameters: scale not given: the % may be the effect or the level left
How it was run: as §1, with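 “Washed rabbit platelets from EDTA-anticoagulated platelet-rich plasma, 4.5 × 10^8/ml in Tyrode's solution with 0.35% BSA. Preincubated” for “Preincubated”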

[12] = test system: Platelet; assay: Inhibition of arachidonic acid-induced platelet aggregation in rabbit platelet-rich plasma at 25 ug/mL after 3 mins by turbidimetric method; format: functional, Oryctolagus cuniculus; parameters: scale not given: the % may be the effect or the level left
How it was run: as §1, with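 “Washed rabbit platelets from EDTA-anticoagulated platelet-rich plasma, 4.5 × 10^8/ml in Tyrode's solution with 0.35% BSA. Preincubated” for “Preincubated”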

[13] = test system: Platelet; assay: Inhibition of platelet activity factor-induced platelet aggregation in rabbit platelet-rich plasma at 25 ug/mL after 3 mins by turbidimetric method; format: functional, Oryctolagus cuniculus; parameters: scale not given: the % may be the effect or the level left
How it was run: as §1, with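 “Washed rabbit platelets from EDTA-anticoagulated platelet-rich plasma, 4.5 × 10^8/ml in Tyrode's solution with 0.35% BSA. Preincubated” for “Preincubated”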

[14] = test system: Platelet; assay: Inhibition of ADP-induced platelet aggregation in rabbit platelet-rich plasma at 25 ug/mL after 3 mins by turbidimetric method; format: functional, Oryctolagus cuniculus; parameters: scale not given: the % may be the effect or the level left
How it was run: as §1, with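 “Washed rabbit platelets from EDTA-anticoagulated platelet-rich plasma, 4.5 × 10^8/ml in Tyrode's solution with 0.35% BSA. Preincubated” for “Preincubated”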

[15] = test system: Platelet; assay: Inhibition of collagen-induced platelet aggregation in rabbit platelet-rich plasma at 25 ug/mL after 3 mins by turbidimetric method; format: functional, Oryctolagus cuniculus; parameters: scale not given: the % may be the effect or the level left
How it was run: as §1, with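 “Washed rabbit platelets from EDTA-anticoagulated platelet-rich plasma, 4.5 × 10^8/ml in Tyrode's solution with 0.35% BSA. Preincubated” for “Preincubated”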

[16] = test system: Aorta; assay: Inhibition of norepinephrine-induced Wistar rat thoracic aorta tonic contraction at 10 ug/mL after 15 mins; format: functional; parameters: scale not given: the % may be the effect or the level left
How it was run: (§4)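 Thoracic aorta rings (~5 mm) from Wistar rats of either sex (250–300 g) held in Krebs solution at 37° under 95% O2/5% CO2. Equilibrated 90 min at 1 g tension, then preincubated 15 min with compound or 0.1% DMSO. Contraction by norepinephrine (3 µM), phasic and tonic components, expressed as % of control contraction, mean ± SE, n = 3.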

[17] = test system: Aorta; assay: Inhibition of norepinephrine-induced Wistar rat thoracic aorta phasic contraction at 50 ug/mL after 15 mins; format: functional; parameters: scale not given: the % may be the effect or the level left; how it was run: as §4
[18] = test system: Aorta; assay: Inhibition of norepinephrine-induced Wistar rat thoracic aorta tonic contraction at 50 ug/mL after 15 mins; format: functional; parameters: scale not given: the % may be the effect or the level left; how it was run: as §4
[19] = test system: Aorta; assay: Inhibition of norepinephrine-induced Wistar rat thoracic aorta tonic contraction at 20 ug/mL after 15 mins; format: functional; parameters: scale not given: the % may be the effect or the level left; how it was run: as §4
[20] = test system: Aorta; assay: Inhibition of norepinephrine-induced Wistar rat thoracic aorta phasic contraction at 20 ug/mL after 15 mins; format: functional; parameters: scale not given: the % may be the effect or the level left; how it was run: as §4
[21] = test system: Aorta; assay: Inhibition of norepinephrine-induced Wistar rat thoracic aorta phasic contraction at 10 ug/mL after 15 mins; format: functional; parameters: scale not given: the % may be the effect or the level left; how it was run: as §4
[22] = test system: Platelet; assay: Inhibition of collagen-induced platelet aggregation in rabbit platelet-rich plasma after 3 mins by turbidimetric method; format: functional; conditions: Oryctolagus cuniculus

Compound: CC(=O)Oc1cc(OC(C)=O)c2c(=O)c(OC(C)=O)c(-c3ccc(OC(C)=O)c(OC(C)=O)c3)oc2c1
- Activity [1]: 17.4%
- Activity [2]: 2.4%
- Activity [3]: 89.2%

Compound: O=c1c(O[C@@H]2O[C@H](CO[C@@H]3OC[C@H](O)[C@H](O)[C@H]3O)[C@H](O)[C@H](O)[C@H]2O)c(-c2ccc(O)c(O)c2)oc2cc(O)cc(O)c12
- Contraction as % of control [4]: 100%
- Contraction as % of control [5]: 100%
- Contraction (% of control) [6]: 108.4%

Compound: CC(=O)Oc1cc(OC(C)=O)c2c(=O)c(O[C@@H]3O[C@H](CO[C@@H]4OC[C@H](OC(C)=O)[C@H](OC(C)=O)[C@H]4OC(C)=O)[C@H](OC(C)=O)[C@H](OC(C)=O)[C@H]3OC(C)=O)c(-c3ccc(OC(C)=O)c(OC(C)=O)c3)oc2c1
- Activity [1]: 38.5%
- Activity [2]: 78.3%
- Activity [3]: 87.7%

Compound: COc1cc(OC(C)=O)c2c(=O)c(O[C@@H]3O[C@H](CO[C@@H]4O[C@@H](C)[C@H](O[C@@H]5O[C@@H](C)[C@H](OC(C)=O)[C@@H](OC(C)=O)[C@H]5OC(C)=O)[C@@H](OC(C)=O)[C@H]4OC(C)=O)[C@H](OC(C)=O)[C@H](OC(C)=O)[C@H]3OC(C)=O)c(-c3ccc(OC(C)=O)c(OC)c3)oc2c1
- Activity [1]: 87.8%
- Activity [2]: 88.8%
- Activity [3]: 90.8%

Compound: Cc1cc(O)c2c(c1)C(=O)c1cccc(O)c1C2=O [CHRYSOPHANOL]
- Activity [7]: 85.4%
- Activity [8]: 82.6%
- Activity [9]: 90.6%
- Activity [10]: 88.3%

Compound: CC(=O)Oc1cc(OC(C)=O)c2c(c1)C(=O)c1cc(C)cc(OC(C)=O)c1C2=O [EMODIN TRIACETATE]
- Activity [1]: 89.6%
- Activity [2]: 82.5%
- Activity [11]: 72.2%
- Activity [3]: 84.5%

Compound: Cc1cc(O)c2c(c1)C(=O)c1cc(O)cc(O)c1C2=O [EMODIN]
- Activity [12]: 90.2%
- Activity [7]: 83.3%
- Activity [9]: 64.5%
- Activity [1]: 75.7%
- Activity [2]: 33.6%
- Activity [11]: 65.1%
- Activity [3]: 76.4%

Compound: O=c1c(O[C@@H]2O[C@H](CO)[C@H](O)[C@H](O)[C@H]2O)c(-c2ccc(O)c(O)c2)oc2cc(O)cc(O)c12 [HYPEROSIDE]
- Contraction as % of control [4]: 100%
- Activity [1]: 87.3%
- Activity [2]: 92.2%
- Contraction as % of control [5]: 120.9%
- Contraction (% of control) [6]: 98.8%
- Activity [11]: 71.4%
- Activity [3]: 93.8%

Compound: COc1ccc2c(c1)c(CC(=O)O)c(C)n2C(=O)c1ccc(Cl)cc1 [INDOMETHACIN]
- Activity [1]: 72.3%
- Activity [2]: 0%
- Activity [11]: 69.5%
- Activity [3]: 89.4%

Compound: COc1cc(OC(C)=O)c2c(c1)C(=O)c1cc(C)cc(OC(C)=O)c1C2=O [PHYSCION DIACETATE]
- Activity [12]: 90.3%
- Activity [13]: 93.9%
- Activity [14]: 76.5%
- Activity [15]: 89.4%

Compound: COc1cc(O)c2c(c1)C(=O)c1cc(C)cc(O)c1C2=O [PHYSCION]
- Activity [12]: 89.6%
- Activity [13]: 80.7%
- Activity [14]: 78.9%
- Activity [15]: 86.8%

Compound: O=c1c(O)c(-c2ccc(O)c(O)c2)oc2cc(O)cc(O)c12 [QUERCETIN]
- Contraction as % of control [4]: 27%
- Activity [16]: 101.9%
- Activity [17]: 15%
- Activity [18]: 0%
- Activity [19]: 29.1%
- Contraction as % of control [5]: 13.9%
- Contraction (% of control) [6]: 0%
- Activity [20]: 44.9%
- Activity [21]: 105%

Compound: COc1cc(OC(C)=O)c2c(=O)c(OC(C)=O)c(-c3ccc(OC(C)=O)c(OC)c3)oc2c1 [RHAMNAZIN TRIACETATE]
- Activity [22]: Dose-dependent effect
- Activity [1]: 14.3%
- Activity [2]: 10%
- Activity [3]: 84.5%

Compound: COc1cc(OC(C)=O)c2c(=O)c(OC(C)=O)c(-c3ccc(OC(C)=O)c(OC(C)=O)c3)oc2c1 [RHAMNETIN TETRAACETATE]
- Activity [22]: Dose-dependent effect
- Activity [1]: 0%
- Activity [2]: 2.6%
- Activity [3]: 0%

Compound: CC(=O)Oc1cc(OC(C)=O)c2c(=O)c(OC(C)=O)c(-c3ccc(O[C@@H]4O[C@H](CO[C@@H]5O[C@@H](C)[C@H](OC(C)=O)[C@@H](OC(C)=O)[C@H]5O[C@@H]5O[C@@H](C)[C@H](OC(C)=O)[C@@H](OC(C)=O)[C@H]5OC(C)=O)[C@H](OC(C)=O)[C@H](OC(C)=O)[C@H]4OC(C)=O)cc3)oc2c1 [RHAMNUSTRIOSIDE UNDECAAACETATE]
- Activity [1]: 86.5%
- Activity [2]: 88.5%
- Activity [3]: 89.9%

Compound: CC(=O)Oc1cc(OC(C)=O)c2c(=O)c(O[C@@H]3O[C@H](CO[C@@H]4O[C@@H](C)[C@H](OC(C)=O)[C@@H](OC(C)=O)[C@H]4OC(C)=O)[C@@H](OC(C)=O)[C@H](OC(C)=O)[C@H]3OC(C)=O)c(-c3ccc(OC(C)=O)c(OC(C)=O)c3)oc2c1 [RUTIN DECAACETATE]
- Activity [1]: 27.3%
- Activity [2]: 25.9%
- Activity [11]: 72.4%
- Activity [3]: 88.7%

Compound: C[C@@H]1O[C@@H](OC[C@H]2O[C@@H](Oc3c(-c4ccc(O)c(O)c4)oc4cc(O)cc(O)c4c3=O)[C@H](O)[C@@H](O)[C@@H]2O)[C@H](O)[C@H](O)[C@H]1O [RUTIN]
- Contraction as % of control [4]: 103.8%
- Activity [1]: 87%
- Activity [2]: 93.5%
- Contraction as % of control [5]: 112.9%
- Contraction (% of control) [6]: 120.6%
- Activity [11]: 75%
- Activity [3]: 91.1%
